From PubChem BioAssay
HNF4A DNA FP – change in binding of human HNF4A to DNA, primary screen, biochemical, fluorescence polarization, FITC-DNA; Hepatocyte nuclear factor 4-alpha (Homo sapiens), P41235; 1 h; activity change, % at 10 µM; 360,000 compounds, 0.3% hits; AID 1224865, 2016; in the data active = activity change above about 30%, passing the limit was not always enough
Target sequence (P41235 whole entry, looked up): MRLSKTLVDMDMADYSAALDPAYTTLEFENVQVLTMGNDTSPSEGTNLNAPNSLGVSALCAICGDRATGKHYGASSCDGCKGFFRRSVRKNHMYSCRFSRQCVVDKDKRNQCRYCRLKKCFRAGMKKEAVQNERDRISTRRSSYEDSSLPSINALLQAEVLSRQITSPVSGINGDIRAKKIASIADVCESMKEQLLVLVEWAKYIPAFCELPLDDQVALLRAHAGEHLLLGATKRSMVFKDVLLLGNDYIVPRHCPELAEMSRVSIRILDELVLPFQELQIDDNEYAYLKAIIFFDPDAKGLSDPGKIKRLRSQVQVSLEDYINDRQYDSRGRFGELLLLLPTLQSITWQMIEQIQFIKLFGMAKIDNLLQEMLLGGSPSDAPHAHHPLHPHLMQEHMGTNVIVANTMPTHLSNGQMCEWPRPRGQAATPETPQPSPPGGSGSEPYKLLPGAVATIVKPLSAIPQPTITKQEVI
Exocytosis inh – LAMP-1 surface exposure blockers, TALL-104 cells – cell-based, flow cytometry, MLPCN library, primary screen; TALL-104 LAMP-1 surface exposure; cells stimulated with thapsigargin and PMA; inhibition, % at 10 µM; 360,000 compounds, 0.66% hits; AID 651702, 2012;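 active = inhibition above about 55%, limit read from the data; inconclusive = no clear call, values can overlap the other calls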
CSN deneddyl inh – inhibitors of CSN-mediated cullin deneddylation, primary screen, biochemical, fluorescence polarization, uHTS; COP9 signalosome complex subunit 5 (Homo sapiens), Q92905; 360,000 compounds, 0.38% hits; Purified CSN, SCF-Nedd8-OG deneddylation; AID 651999, 2013; inhibition, % at 12.5 µM;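 active = pattern-corrected inhibition above about 35%, with an unprinted fluorescence ratio check between 0.5 and 1.5, limit read from the data, passing the limit was not always enough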;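 note: 0% = enzyme with substrate and 100% = substrate without enzyme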
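Test system: Human Csn5 produced in HEK293T cells | Compound: 12.5 µM single point | Times: 90 min, room temperature | Signal: Fluorescence polarization readout | Read-out basis: % inhibition of substrate cleavage by Csn5 | Controls: no-enzyme wells high, enzyme-with-substrate wells low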
Myeloid diff MLP – induction of myeloid progenitor differentiation, primary screen, cell-based, flow cytometry, MLPCN library; ER-HoxA9 myeloid progenitors, lysozyme-GFP differentiation; calls only at 10 µM; 360,000 compounds, 1% hits;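 active = normalized GFP-positive differentiation at or above the plate's own cutoff, the solvent-only control mean plus 3 SD; inconclusive = no clear call, values can overlap the other calls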;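 note: cells exposed to compound for four days before flow analysis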
Myeloid diff CP1 – inducers of myeloid progenitor differentiation, confirmation, cell-based, GFP/Mac1 flow cytometry, cherry pick 01 | calls only | 2,300 compounds, 2% hits | shares compounds with Myeloid diff MLP | ER-HoxA9 myeloid progenitors, GFP/Mac1 double-positive flow | AID 651706, 2012;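 active = share of green or green-and-red cells above 9 and 9% in run 1 or 4 and 3% in run 2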
GFP autofluor – counter-screen for myeloid differentiation promoters: compound fluorescence; shares compounds with Myeloid diff MLP; ER-HoxA9 myeloid progenitors, no estrogen, GFP autofluorescence flow cytometry; vehicle wells 0%, positive control 100%; fluorescence response, % (concentration not given with the values); 2,300 compounds, 7.4% hits; AID 651707;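 active = over 5% cells positive for green fluorescent reporter, or over 2% positive for both it and APC stain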;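 note: range taken on the double positive population between DMSO and positive control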
* hit, by the source's call; i = inactive; ? = inconclusive; / = no result given; + = active, no number. Most compounds without a hit are left out; they make up all but 2.2% or so of the library.

SMILES | HNF4A DNA FP | Exocytosis inh | CSN deneddyl inh | Myeloid diff MLP | Myeloid diff CP1 | GFP autofluor
c1coc(CNC2C3CC4CC(C3)CC2C4)c1 (centres undefined) | -1.5 | -4.1 | 4.0 | i | i | 0.2
CC(NC(=O)COC(=O)c1cc(=O)c2ccccc2o1)c1ccccc1 (centres undefined) | -1.6 | -16.8 | -2.7 | i | / | /
Cc1[nH]c2ccccc2c1/C=N/NC(=O)c1cccc([N+](=O)[O-])c1 | 3.5 | 0.2 | -4.0 | i | / | /
Cc1cc2c(cc1C)N(CC(=O)N1CCCC1)C(=O)CC(c1ccccc1)=N2 | 2.2 | -1.5 | 2.6 | i | i | 0.0
Cc1ccc(Cl)c2c(N=Nc3ccccc3)c(O)[nH]c12 | 60.7 | 2.9 | -14.1 | i | / | /
O=C(C[C@@H]1C/C=C/CC[C@H](Cc2ccc(F)cc2)C(=O)OC[C@@H](Cc2ccccc2)NC1=O)N[C@H](CO)Cc1ccccc1 | 0.2 | -10.3 | -0.2 | i | / | /
CCOC(=O)N1CCC(N2C(=O)c3ccc(C(=O)Nc4ccc(OC)c(OC)c4)cc3C2=O)CC1 | 2.3 | 2.6 | -2.1 | ? | / | /
Cc1nc2sc3c(c2c(=O)[nH]1)CCC3 | -0.9 | -1.4 | 2.0 | i | / | /
C/C(O)=c1/ccc2cccc3nc(C)nc1c23 | -5.6 | 20.6 | -1.6 | + | i | 8.4*
CC(=O)Nc1ccc(-c2ccnc3c2CC(C(=O)Nc2cccc(C(F)(F)F)c2)O3)cc1 (centres undefined) | -5.9 | -14.4 | -0.8 | + | i | 0.3
Cc1ccc(S(=O)(=O)N(C)c2ccc(OCc3cccc(C)c3)cc2)cc1 | 1.8 | -1.9 | 0.0 | i | / | /
Cc1cccc(C(=O)NC2CCN(C(=O)N3CCOCC3)CC2)c1 | 0.7 | 4.4 | -6.4 | + | i | 0.0
COC(=O)C1CC2=C(CCCC2=O)NC1=O (centres undefined) | 0.5 | 1.1 | -0.1 | i | i | 0.0
Cc1onc(-c2ccccc2Cl)c1C(=O)N1C=CC(C(F)(F)Cl)=NCC1 | 0.2 | -0.2 | 0.6 | + | i | 0.0
CCCCN(C(=O)c1ccc([N+](=O)[O-])o1)c1c(N)n(CCCC)c(=O)[nH]c1=O | -4.0 | -4.5 | -6.5 | + | i | 1.5
CCC(C)[C@H](NC(=O)[C@H](Cc1ccccc1)n1c(=O)[nH]c2ccccc2c1=O)C(=O)N1CCC[C@@H]1C(=O)O (some centres undefined) | 0.7 | 0.8 | -1.9 | i | / | /
CCCOC(=O)c1c(NC(=O)CCCn2nc([N+](=O)[O-])c(Cl)c2C)sc(C(=O)OC)c1C | -2.2 | -1.7 | -0.5 | i | i | 0.0
CC(C)C[C@H](NC(=O)N1CCn2c1nc1ccccc12)C(=O)N[C@@H](C(=O)O)c1ccccc1 | -0.4 | -1.2 | 0.8 | + | i | 0.5
O=C(NC1CCN(Cc2ccccc2)CC1)C1CCN(S(=O)(=O)c2cccc3cccnc23)CC1 | 0.9 | 2.9 | -3.8 | i | / | /
Cc1cc(C)n2ncc(C(=O)NCc3cccnc3)c2n1 | -0.2 | 3.8 | -3.3 | + | i | 0.0
COC(=O)CNC(=O)COc1ccccc1 | 1.9 | -1.6 | -3.5 | + | i | 0.5
O=C(NCc1cccnc1)c1cnn2ccccc12 | 2.4 | -2.7 | -0.7 | i | / | /
CC(OC(=O)c1cc(O)c2ccccc2c1O)C(=O)Nc1ccc(C(N)=O)cc1 (centres undefined) | 2.6 | 2.5 | 5.8 | + | i | 2.6
COC(=O)c1ccc(NC(=O)C(=O)N2CCN(C(=S)Nc3ccc(C)cc3)CC2)cc1 | 0.6 | -2.6 | 0.1 | i | i | 0.3
Cc1c(C)n(Cc2ccccc2)c2ncnc(Cl)c12 | -1.1 | 24.5 | -3.5 | i | / | /
SMILES | HNF4A DNA FP | Exocytosis inh | CSN deneddyl inh | Myeloid diff MLP | Myeloid diff CP1 | GFP autofluor
COc1cc(O)oc1C=Nc1ccccc1 | -4.3 | -3.8 | 6.4 | + | i | 0.3
C=CCNC(=S)N1N=C(c2ccco2)CC1c1ccco1 (centres undefined) | 2.8 | 41.1 | 26.9 | i | i | 0.0
CCOC(=O)C1=C(O)/C(=C/c2cc(OC)c(O)c(OC)c2)SC1=Nc1ccc(OC)cc1 | 12.0 | 2.9 | 18.8 | i | i | 22.6*
CC(Oc1cccc(Br)c1)C(=O)NNC(=O)c1ccccn1 (centres undefined) | 1.0 | -1.7 | 5.4 | + | i | 1.9
CC1CCN(C(=O)CNC(=O)CNS(=O)(=O)c2ccccc2)CC1 | 4.0 | -2.7 | 6.5 | i | / | /
O=C(OCN1C(=O)c2ccccc2C1=O)c1ccc(Cl)nc1 | 1.6 | 0.4 | 2.6 | i | / | /
COc1cc(/C=C/C(=O)O)ccc1O | 2.9 | -4.8 | 5.5 | i | / | /
O=C1C(O)=C(O)C(=O)c2ccccc21 | -3.5 | -4.3 | 6.3 | i | i | 0.3
COc1ccc(-n2nc(C(=O)NCC(=O)N3CCN(c4cccc(Cl)c4)CC3)c3ccccc3c2=O)c(OC)c1 | -0.4 | 7.8 | -1.2 | i | i | 0.0
CCO[C@H]1OC(C(=O)O)=C[C@@H](c2ccccc2)[C@@H]1CCCO | 0.9 | -2.9 | -1.9 | i | i | 0.0
CC(O)C(=O)N/N=C/c1ccccc1C(=O)O (centres undefined) | 2.0 | -2.0 | -8.8 | i | i | 0.4
COc1ccc(F)cc1S(=O)(=O)NCCCn1ccnc1 | -1.7 | 1.6 | 1.5 | i | / | /
Cc1ccc(-c2nnc(SCC(=O)NC3CCCC3)n2C)cc1 | 0.5 | -12.5 | 0.0 | i | / | /
COc1ccccc1C(=O)NCCC(=O)N1CC=C(c2ccccc2)CC1 | 2.8 | 0.7 | 2.8 | i | / | /
O=C1C=C(O)CC2(CCCCC2)C1 | 4.1 | 5.9 | -1.4 | + | i | 0.0
COc1ccc(CCNC(=O)c2ccc(NC(=O)CC3SC(N4CCCCC4)=NC3=O)cc2)cc1 (centres undefined) | 2.0 | 5.2 | 1.7 | i | / | /
O=C(Cn1nc(-c2ccccc2)ccc1=O)N1CCCCC1 | 2.8 | -0.5 | 1.5 | i | / | /
Cc1nnc(N/N=C/c2ccccc2F)n1N | -0.3 | 11.1 | 0.0 | i | / | /
O=C(CCCN1C(=O)C(=Cc2ccc3c(c2)OCO3)SC1=S)Nc1ccc(C(=O)O)c(O)c1 | 6.8 | -0.7 | -0.9 | i | i | 0.2
C[C@H](c1ccccc1)N1C[C@@H](COCc2ccccc2)Oc2cc(N3CC[C@@H](O)C3)ccc2S1(=O)=O | 3.2 | -0.3 | -1.1 | i | / | /
COc1cc(C(=O)NNC(=O)c2cc(-c3ccccc3)n[nH]2)cc(OC)c1C | -3.1 | 1.2 | -2.1 | i | i | 0.7
CCOC(=O)C1(CCOc2ccccc2)CCN(Cc2ccc(O)c(Cl)c2)CC1 | -2.2 | 2.7 | -4.3 | i | / | /
